Source: ChEMBL document CHEMBL3407440, “Monocarbonyl analogs of curcumin inhibit growth of antibiotic sensitive and resistant strains of Mycobacterium tuberculosis” (Eur J Med Chem, 2015)
pIC50: −log10 of the molar value. Active and inactive are the calls of the source. The calls are words filed in the database; no cut-off is given here.

Key:
Mycobacterium marinum [1] = experiment: Antituberculosis activity against Mycobacterium marinum assessed as diameter of zone of inhibition at 100 mM incubated for 7 days by disk diffusion assay; assay type: functional; details: 168 h, read-out: DIZ
In short: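 Mm 1218R grown in 7H9-ADC (0.025% Tween 80) to OD600 0.35, diluted to OD600 0.04, spread on 7H10-OADC agar and air-dried 10 min. A 6 mm disk received 10 µl of 100 mM analog (in DMSO or water). Plates were incubated 7 days at 30 °C in 5% CO2 (legend: 32 °C), three plates per analog. The bacteria-free zone around the disk was measured.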

Mycobacterium marinum [2] = experiment: Antituberculosis activity against Mycobacterium marinum assessed as growth inhibition after 72 hrs by liquid culture assay; assay type: functional, organism-based
In short: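 Mm 1218R grown in 7H9-ADC (0.025% Tween 80) to OD600 0.35, then diluted to OD600 0.04. Cultured 72 h with analog in DMSO at 0.780–100 µM (twofold steps), in duplicate, alongside no-drug and 1% DMSO vehicle controls. Mean ± SEM of three experiments.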

[3] = tested on: Mycobacterium tuberculosis; experiment: Antituberculosis activity against Mycobacterium tuberculosis Beijing F2 assessed as growth inhibition after 72 hrs by liquid culture assay; assay type: functional, organism-based; details: Beijing F2, 72 h
[4] = Tmax in CD2F1 male mouse at 10 mg/kg, ip; assay type: ADME, organism-based; design: dose 10 mg/kg, route intraperitoneal; details: in vivo
[5] = Cmax in CD2F1 male mouse at 10 mg/kg, po; assay type: ADME, organism-based; design: dose 10 mg/kg, route oral; details: in vivo
[6] = Half life in CD2F1 male mouse at 10 mg/kg, ip; assay type: ADME, organism-based; design: dose 10 mg/kg, route intraperitoneal; details: in vivo
[7] = Half life in CD2F1 male mouse at 10 mg/kg, po; assay type: ADME, organism-based; design: dose 10 mg/kg, route oral; details: in vivo
[8] = Tmax in CD2F1 male mouse at 10 mg/kg, po; assay type: ADME, organism-based; design: dose 10 mg/kg, route oral; details: in vivo
[9] = Cmax in CD2F1 male mouse at 10 mg/kg, ip; assay type: ADME, organism-based; design: dose 10 mg/kg, route intraperitoneal; details: in vivo
[10] = tested on: Mycobacterium tuberculosis; experiment: Antituberculosis activity against Mycobacterium tuberculosis H37Rv assessed as growth inhibition after 72 hrs by liquid culture assay; assay type: functional, organism-based
[11] = Half life in CD1 male mouse at 50 mg/kg, po; assay type: ADME, organism-based; design: dose 50 mg/kg, route oral; details: in vivo
[12] = Tmax in CD1 male mouse at 50 mg/kg, po; assay type: ADME, organism-based; design: dose 50 mg/kg, route oral; details: in vivo
[13] = Cmax in CD1 male mouse at 50 mg/kg, po; assay type: ADME, organism-based; design: dose 50 mg/kg, route oral; details: in vivo
Mycobacterium marinum [14] = experiment: Antituberculosis activity against rifampicin-resistant Mycobacterium marinum assessed as growth inhibition after 72 hrs by liquid culture assay; assay type: functional, organism-based
In short: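 Rifampicin-resistant Mm 1218R^rifR cultured in 7H9-ADC broth with DMSO, rifampicin or analog at varied concentrations for 72 h. Growth read as OD600 and normalized to untreated culture; IC50 derived. Mean ± SEM of three experiments.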

[15] = tested on: Mycobacterium tuberculosis; experiment: Antituberculosis activity against Mycobacterium tuberculosis H37Rv assessed as zone of inhibition at 100 mM incubated for 28 days by disk diffusion assay; assay type: functional, organism-based; details: 672 h
In short: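 Disk diffusion on Mtb H37Rv plates: disk loaded with 100 mM analog, plates incubated 28 days at 37 °C, then zone of inhibition measured.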

Mycobacterium marinum [16] = experiment: Potentiation of antituberculosis activity against Mycobacterium marinum assessed as UBS-109-induced growth inhibition at 0.3 uM after 72 hrs by liquid culture assay; assay type: functional, organism-based
In short: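 Mm cultured in 7H9-ADC broth with rifampicin (0.250–4 µg/mL) alone or combined with analog (6.250–100 µM), in duplicate, with no-drug and 1% DMSO controls. OD600 read after 72 h and normalized to vehicle. Combinations compared with each agent alone by nonparametric ANOVA. Mean ± SEM of three experiments.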

[17] = Half life in Swiss Webster male mouse at 12.5 mg/kg, ip; assay type: ADME, organism-based; design: dose 12.5 mg/kg, route intraperitoneal; details: in vivo
[18] = Cmax in Swiss Webster male mouse at 12.5 mg/kg, ip; assay type: ADME, organism-based; design: dose 12.5 mg/kg, route intraperitoneal; details: in vivo
[19] = Tmax in Swiss Webster male mouse at 12.5 mg/kg, ip; assay type: ADME, organism-based; design: dose 12.5 mg/kg, route intraperitoneal; details: in vivo

## O=C1/C(=C/c2ccccn2)CNC[C@H]1Cc1ccccn1
Mycobacterium marinum [1]
  zone of inhibition at 100000 µM: 4.6 mm
Mycobacterium marinum [2]
  pIC50: 4.30

## O=C1/C(=C/c2ccccn2)CSC/C1=C\c1ccccn1
Mycobacterium marinum [1]
  zone of inhibition at 100000 µM: 2.7 mm

## COC(=O)CCC(=O)N1C/C(=C\c2ccccc2F)C(=O)/C(=C/c2ccccc2F)C1
Mycobacterium marinum [1]
  zone of inhibition at 100000 µM: 1.8 mm

## O=C1/C(=C/c2ccccc2F)CNC/C1=C\c1ccccc1F
[3]
  pIC50: 4.30
[4]
  Tmax: 3 min
[5]
  Cmax: 275 ng/mL
[6]
  half-life: 219 min
Mycobacterium marinum [1]
  zone of inhibition at 100000 µM: 2.6 mm
[7]
  half-life: 177 min
Mycobacterium marinum [2]
  pIC50: 4.60
[8]
  Tmax: 3 min
[9]
  Cmax: 259 ng/mL
[10]
  pIC50: 4.70

## O=C1C(Cc2ccccn2)CNCC1Cc1ccccn1 (stereo unspecified)
Mycobacterium marinum [1]
  zone of inhibition at 100000 µM: 0 mm

## CN1C/C(=C\c2ccccc2F)C(=O)/C(=C/c2ccccc2F)C1
Mycobacterium marinum [1]
  zone of inhibition at 100000 µM: 1.4 mm

## CN1C/C(=C\c2ccccn2)C(=O)/C(=C/c2ccccn2)C1
[3]
  pIC50: 4.70
[11]
  half-life: 222 min
[12]
  Tmax: 30 min
Mycobacterium marinum [1]
  zone of inhibition at 100000 µM: 5.7 mm
[13]
  Cmax: 131 ng/mL
Mycobacterium marinum [2]
  pIC50: 5.00
Mycobacterium marinum [14]
  pIC50: 5.40
[10]
  pIC50: 5.00
[15]
  pIC50: 5.40

## CO[C@H]1/C=C/O[C@@]2(C)Oc3c(C)c(O)c4c(O)c(c(/C=N/N5CCN(C)CC5)c(O)c4c3C2=O)NC(=O)/C(C)=C\C=C\[C@H](C)[C@H](O)[C@@H](C)[C@@H](O)[C@@H](C)[C@H](OC(C)=O)[C@@H]1C
Mycobacterium marinum [16]
  Activity: inactive

## O=C1/C(=C/c2ccccn2)CNC/C1=C\c1ccccn1
[17]
  half-life: 132 min
Mycobacterium marinum [1]
  zone of inhibition at 100000 µM: 4.7 mm
[18]
  Cmax: 1070 ng/mL
[19]
  Tmax: 15 min

## COc1cc(/C=C/C(=O)CC(=O)/C=C/c2ccc(O)c(OC)c2)ccc1O [CURCUMIN]
Mycobacterium marinum [1]
  zone of inhibition at 100000 µM: 1.1 mm
